{"data": "Results from different studies", "target": "Rhodopsin kinase GRK1 (GRK1, Homo sapiens, UniProt Q15835)", "One construct used (Q15835 1-563)": "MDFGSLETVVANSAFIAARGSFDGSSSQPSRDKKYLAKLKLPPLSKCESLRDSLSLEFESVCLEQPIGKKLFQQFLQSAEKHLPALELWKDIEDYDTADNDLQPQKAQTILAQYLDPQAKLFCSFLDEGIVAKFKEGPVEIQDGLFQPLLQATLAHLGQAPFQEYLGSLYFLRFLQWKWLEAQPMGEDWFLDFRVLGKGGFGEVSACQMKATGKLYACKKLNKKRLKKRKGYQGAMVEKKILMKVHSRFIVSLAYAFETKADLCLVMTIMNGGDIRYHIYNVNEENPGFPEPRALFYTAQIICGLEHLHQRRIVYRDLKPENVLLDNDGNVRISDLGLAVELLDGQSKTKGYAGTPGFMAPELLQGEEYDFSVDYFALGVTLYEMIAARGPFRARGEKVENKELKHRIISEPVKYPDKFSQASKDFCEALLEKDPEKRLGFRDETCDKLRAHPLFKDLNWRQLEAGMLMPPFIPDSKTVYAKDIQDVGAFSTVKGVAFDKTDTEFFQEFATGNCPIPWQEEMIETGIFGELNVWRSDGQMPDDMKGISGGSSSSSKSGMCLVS"}
{"test": "binding, competition with immobilised ligand", "setting": "1 µM", "remaining binding": "100%", "SMILES": "O=C(c1ccc(Nc2ncc(Cl)c(-c3ccc(Cl)s3)n2)cc1)N1CCC(N2CCCC2)CC1"}
{"test": "cell-free assay, competition with immobilised ligand", "setting": "0.1 µM", "remaining binding": "94%", "SMILES": "CS(=O)(=O)N1CCCC(NC(=O)[C@H](CCC2CCCCC2)NC(=O)c2ccc(CNc3ncnc4c3nnn4-c3ccccc3)cc2)C1 (stereo partly shown)"}
{"test": "cell-free assay, competition with immobilised ligand", "setting": "5 µM", "remaining binding": "98%", "SMILES": "COc1ncc2cc3ccccc3nc2c1C#N"}
{"test": "cell-free assay, competition with immobilised ligand", "setting": "0.1 µM", "remaining binding": "92%", "SMILES": "Cn1cc(Cl)c2c(Oc3c(F)cc(Nc4cc(Cl)nc(N)n4)cc3F)ccnc21"}
{"test": "binding, competition with immobilised ligand", "setting": "1 µM", "remaining binding": "67%", "SMILES": "CNC(=O)[C@@H]1CC[C@@H](n2c(-c3ccc4cnccc4c3)nc3ccc(C(=O)NCc4cccc(C(N)=O)c4)cc32)C1"}
{"test": "binding, competition with immobilised ligand", "setting": "1 µM", "remaining binding": "93%", "SMILES": "O=C(c1ccc(Nc2nccc(-c3cc4ccccc4s3)n2)cc1)N1CCC(N2CCCC2)CC1"}
{"test": "binding, competition with immobilised ligand", "setting": "1 µM", "remaining binding": "99%", "SMILES": "COc1cnc(Nc2cccc(S(N)(=O)=O)c2)nc1N1CCN(c2ccccc2)CC1"}
{"test": "binding", "setting": "1 µM", "remaining binding": "82%", "SMILES": "CC1CCCN1c1nccc(-c2cnn3ncccc23)n1 (stereo not shown)"}
{"test": "cell-free assay, competition with immobilised ligand", "setting": "1 µM", "remaining binding": "93%", "SMILES": "CN(C(=O)c1ccccc1)c1cc(N(C)c2ccc3c(c2)CCc2ccc(C(=O)NCCN4CCOCC4)cc2C3=O)ccc1F"}
{"test": "binding", "setting": "1 µM", "remaining binding": "77%", "SMILES": "C[C@@H]1CCN(c2nccc(-c3cnn4ncccc34)n2)C1"}
{"test": "cell-free assay, competition with immobilised ligand", "setting": "1 µM", "remaining binding": "100%", "SMILES": "CS(=O)(=O)NCC[C@H](NC(=O)c1cncc2c1cnn2-c1ccc(F)cc1)c1ccnc(S(C)(=O)=O)c1"}
{"test": "binding, competition with immobilised ligand", "setting": "1 µM", "remaining binding": "77%", "SMILES": "O=C(NCC1CCOCC1)c1n[nH]cc1NC(=O)c1c(F)cccc1F"}
{"test": "binding", "setting": "1 µM", "remaining binding": "82%", "SMILES": "COc1ccnn2ncc(-c3ccnc(N(C)C)n3)c12"}
{"test": "cell-free assay, competition with immobilised ligand", "setting": "1 µM", "remaining binding": "88%", "SMILES": "CC1=C(C#N)C(c2ccc3c(c2)c(NC(=O)c2ccccc2C)nn3C)C(C#N)=C(C)N1"}
{"test": "binding", "setting": "1 µM", "remaining binding": "100%", "SMILES": "CN(CCCC(F)(F)F)c1nccc(-c2cnn3ncccc23)n1"}
{"test": "cell-free assay, competition with immobilised ligand", "setting": "0.1 µM", "remaining binding": "100%", "SMILES": "COCCOc1nc(-c2ccc(Cl)nc2)nc2c1CN(C(=O)c1ncn3ccccc13)CC2"}
{"test": "binding", "setting": "1 µM", "remaining binding": "100%", "SMILES": "N[C@H]1CCN(c2nccc(-c3cnn4ncccc34)n2)C1"}
{"test": "binding, competition with immobilised ligand", "setting": "0.1 µM", "remaining binding": "76%", "SMILES": "C[C@@H](c1ccc(-n2cnc3c(N)ncnc32)cc1)N1CCc2nn(C)c(Cc3ccccc3)c2C1=O"}
{"test": "binding, competition with immobilised ligand", "setting": "1 µM", "remaining binding": "100%", "SMILES": "CCN1CCN(Cc2ccc(C(=O)Nc3ccc(C)c(Oc4ccc5c(c4)CC(=O)N5)c3)cc2C(F)(F)F)CC1"}
